Columns and labels:
Renin [1] = molecular target: T1, Renin (Homo sapiens, UniProt P00797); assay: Inhibitory activity against human plasma renin; type: cell-free
T1 sequence (P00797 whole entry): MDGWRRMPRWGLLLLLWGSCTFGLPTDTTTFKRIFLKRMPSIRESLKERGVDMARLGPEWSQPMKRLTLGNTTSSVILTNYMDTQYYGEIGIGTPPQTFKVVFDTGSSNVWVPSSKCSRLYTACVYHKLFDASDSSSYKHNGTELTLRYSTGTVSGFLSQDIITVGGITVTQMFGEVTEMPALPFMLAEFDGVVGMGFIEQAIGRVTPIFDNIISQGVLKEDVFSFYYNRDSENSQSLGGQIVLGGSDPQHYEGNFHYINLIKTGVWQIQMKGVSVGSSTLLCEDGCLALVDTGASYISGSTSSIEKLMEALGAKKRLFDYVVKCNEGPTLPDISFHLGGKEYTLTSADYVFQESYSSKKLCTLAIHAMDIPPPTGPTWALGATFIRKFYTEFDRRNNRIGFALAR

[2] = Distribution coefficient at pH 7.4; type: physicochemical; settings: RP-HPLC, read-out: Log Kw
In short: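 Log Kw read as log D by HPLC in 20 mM MOPS buffer, pH 7.4, on an LC-ABZ column ([…]) fitted with an LC-ABZ precolumn (20x46 mm).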

Renin [3] = molecular target: T1, Renin; assay: Inhibitory activity against purified recombinant human renin

| Structure (SMILES) | IC50 (Renin [1]) [nM] | chromatographic logD [2] | IC50 (Renin [3]) [nM] |
| --- | --- | --- | --- |
| O[C@@H]1CNC[C@H](OCc2ccc3ccccc3c2)[C@H]1c1ccc(OCCCOCc2ccccc2)cc1 (racemic) | 1400 | 4.9 | 6.4 |
| COc1ccccc1COCCCOc1ccc([C@H]2CCNC[C@@H]2OCc2ccc3cccnc3c2)cc1 (racemic) | 160 | – | 4 |
| c1ccc(COCCCOc2ccc([C@H]3[C@H](CSc4ccncc4)CNC[C@@H]3OCc3ccc4ccccc4c3)cc2)cc1 (racemic) | 490 | 5.8 | 0.4 |
| COc1ccccc1COCCCOc1ccc([C@H]2CCNC[C@@H]2OCc2cc(OC)c3ccccc3c2OC)cc1 (racemic) | 12 | 5.4 | 0.087 |
| c1ccc(COCCCOc2ccc([C@H]3[C@H](COCCN4CCOCC4)CNC[C@@H]3OCc3ccc4ccccc4c3)cc2)cc1 (racemic) | 160 | – | 3.3 |
| c1ccc(COCCCOc2ncc([C@H]3CCNC[C@@H]3OCc3ccc4ccccc4c3)cn2)cc1 (racemic) | 8200 | 4.4 | 820 |
| COc1ccccc1COCCCOc1ccc([C@H]2CCNC[C@@H]2OCc2ccc3ccc(=O)[nH]c3c2)cc1 (racemic) | 110 | 3.9 | 8 |
| c1ccc(COCCCOc2ccc([C@H]3CCNC[C@@H]3OCc3ccc4cc(OCCN5CCOCC5)ccc4c3)cc2)cc1 (racemic) | 1400 | – | 22 |
| COc1ccccc1COCCCOc1ccc([C@H]2CCNC[C@@H]2OCc2cc(OC)c3ccccc3c2OC)cn1 (racemic) | 110 | 4.7 | 0.5 |
| COc1ccccc1COCCCOc1ccc([C@H]2CCNC[C@@H]2OCc2ccc3c(c2)NCCC3)cc1 (racemic) | 37 | 3.8 | 0.67 |
| COc1ccccc1COCCCOc1ncc([C@H]2CCNC[C@@H]2OCc2cc(OC)c3ccccc3c2OC)cn1 (racemic) | 160 | 4.1 | 10 |
| c1ccc(COCCCOc2ccc([C@H]3CCNC[C@@H]3OCc3ccc4ccccc4c3)cc2)cc1 (racemic) | 1300 | – | 5 |
| c1ccc(COCCCOc2ccc([C@H]3CCNC[C@@H]3OCc3ccc4cccnc4c3)cc2)cc1 (racemic) | 810 | – | 12 |
| c1ccc(COCCCOc2ccc([C@@H]3[C@@H](OCc4ccc5ccccc5c4)CNC[C@H]3OCCN3CCOCC3)cc2)cc1 (racemic) | 380 | – | 1.8 |
| O[C@H]1CNC[C@H](OCc2ccc3ccccc3c2)[C@H]1c1ccc(OCCCOCc2ccccc2)cc1 (racemic) | 10000 | – | 9 |
| c1ccc(COCCCOc2ccc([C@H]3CCNC[C@@H]3OCc3ccc4ccc(OCCN5CCOCC5)cc4c3)cc2)cc1 (racemic) | 130 | 5.6 | 12 |
| O=S(=O)(O)OC[C@@H]1CNC[C@H](OCc2ccc3ccccc3c2)[C@H]1c1ccc(OCCCOCc2ccccc2)cc1 (racemic) | 1900 | – | 2.3 |
| c1ccc(COCCCOc2ccc([C@H]3CCNC[C@@H]3OCc3ccc4c(c3)NCCC4)cc2)cc1 (racemic) | 330 | – | 5.1 |
| c1ccc(COCCCOc2ccc([C@H]3CCNC[C@@H]3OCc3ccc4ccccc4c3)cn2)cc1 (racemic) | 7100 | 5.1 | 590 |
| c1ccc(COCCCOc2ccc([C@H]3[C@H](Cn4cncn4)CNC[C@@H]3OCc3ccc4ccccc4c3)cc2)cc1 (racemic) | 190 | – | 0.92 |
